# Bioassay records as filed in PubChem.
# MrgX1 allo act – allosterically activates human MrgX1 receptor signaling | MrgX1-HEK293, Fluo-4 calcium flux, FDSS; stronger effect = higher value | B-score at 10 µM | actives 0.63% (n = 310,000) | AID 588675;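 active means plate-corrected calcium response at least 3 library SD above typical, normal starting fluorescence, not activating the receptor alone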;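 further: compound read alongside a low EC10 to EC30 dose of BAM8-22 agonist; peak minus trough fluorescence over baseline measured at the second addition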
# Target sequence (Q96LB2 whole entry, looked up): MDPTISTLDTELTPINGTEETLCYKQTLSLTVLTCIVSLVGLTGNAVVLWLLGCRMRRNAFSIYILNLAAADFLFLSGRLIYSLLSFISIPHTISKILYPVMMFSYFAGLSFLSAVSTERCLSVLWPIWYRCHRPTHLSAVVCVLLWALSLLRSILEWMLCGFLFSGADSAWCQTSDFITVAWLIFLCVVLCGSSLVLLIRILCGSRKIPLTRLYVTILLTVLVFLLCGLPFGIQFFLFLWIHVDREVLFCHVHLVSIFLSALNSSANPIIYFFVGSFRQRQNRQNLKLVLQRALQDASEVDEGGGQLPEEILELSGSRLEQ
# MrgX1 agonist – activates human MrgX1 receptor signaling; Q96LB2; MrgX1-HEK293 cells, Fluo-4 calcium fluorescence, agonist mode; stronger effect = higher value; B-score at 10 µM; actives 0.44% (n = 310,000); AID 588627;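 active means calcium response B-score plate-corrected fluorescence ratio at least 3 library SD, with starting fluorescence B-score inside 5 SD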
#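 Test system: HEK293 cells stably expressing human MrgX1 receptor; Input: fifteen thousand cells per well; Dosing: compound delivered in addition one of three; Schedule: overnight seeding, then 1 h dark dye loading; Technique: Fluo-4 NW calcium fluorescence; Measure: B-scored fluorescence response ratio; Controls: positive and negative controls per plate.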
# RGS4 act – potentiators or activators of RGS4 | B-score at 10 µM | HEK293 M3R/inducible RGS4, carbachol calcium flux Fluo4; stronger effect = lower value | AID 463111 | actives 0.92% (n = 310,000);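 active means B-score of the integrated calcium signal more than 4 SD below the library mean, with starting fluorescence not abnormally high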;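 further: negative B-score means reduced calcium response which marks RGS4 activation or potentiation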
#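 test system = HEK293 cells with stable M3R and inducible RGS4 | schedule = recording 10 s baseline at 1 Hz, 100 s post-agonist | technique = Fluo4-AM (2 µM) calcium-flux fluorescence, kinetic read | measure = Agonist-evoked peak-minus-minimum fluorescence over baseline, integrated ratio, B score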
# RGS4 block – human RGS4 inhibition | P49798 | HEK293 M3R/RGS4 inducible, Fluo-4 calcium flux; stronger effect = higher value; triggered by carbachol at its EC20 | B-score at 10 µM | actives 0.45% (n = 310,000) | AID 463165;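 active means B-score, a plate-corrected calcium signal, over three deviations above library mean, with baseline fluorescence within five deviations of library mean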;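 further: RGS4 expression induced by doxycycline in cells with stable M3 receptor; B-score is computed from the integrated fluorescence ratio over baseline after carbachol; higher B-score means a larger calcium signal and so more RGS4 inhibition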
# Target sequence (P49798 whole entry, looked up): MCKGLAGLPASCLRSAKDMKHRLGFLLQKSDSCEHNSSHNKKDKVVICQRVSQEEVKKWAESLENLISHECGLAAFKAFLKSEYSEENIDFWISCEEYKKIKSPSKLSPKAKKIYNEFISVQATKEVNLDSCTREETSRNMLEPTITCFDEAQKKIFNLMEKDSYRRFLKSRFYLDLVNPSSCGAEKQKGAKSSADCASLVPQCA
# MrgX1 antag – human MrgX1 receptor antagonism, primary screen. Q96LB2. MRGX1-HEK293 calcium flux, Fluo-4, BAM8-22 antagonism; stronger effect = lower value. B-score at 10 µM. actives 1.3% (n = 310,000). AID 588676;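 active means calcium-response B-score plate-corrected more than 3 library SD below zero, starting fluorescence within 5 deviations, no agonist response on first addition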;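 further: peak minus trough fluorescence over baseline after final BAM8-22 challenge near maximal dose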
# Numbers without * were called inactive; i = inactive; . = not tested or not shown. Only some compounds are listed: those with a hit (about 3.5% of all), similar ones and a draw of the others.
SMILES,MrgX1 allo act,MrgX1 agonist,RGS4 act,RGS4 block,MrgX1 antag
COc1ccccc1NC(=O)/C(C#N)=C/c1cc([N+](=O)[O-])ccc1N1CCCC1,i,i,i,i,-6.6*
Cc1ccc(-c2ocnc2C(=O)N2CCOCC2)cc1,i,i,i,i,i
S=C1NCCOCCOCCOCCNC(=S)N2CCOCCOCCN1CCOCCOCC2,i,i,i,i,i
CCOC(=O)C1=C(COC(=O)/C=C/c2cccc(OC)c2)NC(=O)NC1C (stereo not given),i,i,-7*,i,i
O=C(O)CC1(c2ccc(F)cc2)C2CC3CC(C2)CC1C3 (stereo not given),i,i,i,i,-6.7*
CC1(C)Cc2nc(N3CCCC3)c(C#N)cc2CO1,i,i,i,i,i
CCOc1ccc(OCC)c(-c2c(=O)n(OCc3ccc(C(C)(C)C)cc3)c3ccccc3[n+]2[O-])c1,i,i,i,i,i
CC(NC(=O)/C=C/c1ccco1)c1nc2ccccc2n1Cc1ccccc1F (stereo not given),i,i,i,i,-5.3*
CC1CCCCN1S(=O)(=O)c1ccc(C(=O)Nc2nnc(-c3ccncc3)o2)cc1 (stereo not given),i,i,i,i,i
CCCc1cc(C(=O)N2CCN(C(c3ccccc3)c3ccccc3)CC2)no1,i,i,-7.4*,i,i
N#C/C(=C\c1ccccc1)C(=O)N(c1ccccn1)C1CCCCC1,i,33*,i,i,i
O=C(c1ccc(-c2ccccc2)cc1)N1CCN(c2ccccc2F)CC1,i,i,i,i,i
COC(C/C=C\[C@H](O)[C@H](C)OCc1ccccc1)OC,i,i,i,i,-5.4*
Cc1c(/C=N/NC(=O)c2ccccc2O)c2ccccn2c1C(=O)c1ccc(F)cc1,i,i,i,i,-7.1*
CCOC(=O)C1CCN(S(=O)(=O)c2c(Cl)ccc3nonc23)CC1,i,i,i,i,i
O=C(O)C1CC=CCC1C(=O)Nc1ccc2c(c1)OCCO2 (stereo not given),i,i,i,i,i
Cc1cc(Br)ccc1OCCCCN1CCCCC1,i,i,-7*,i,i
N#C/C(=C(/O)CCl)c1nc(-c2ccccc2)cs1,i,i,i,i,-6.1*
CCN1C(=O)/C(=C\c2ccc(-c3cccc(C(=O)OC)c3)o2)SC1=Nc1ccc(C(=O)O)cc1,i,i,i,i,-6.5*
Cc1ccc(-c2csc(NC(=O)c3ccc(Br)cc3)c2C(=O)O)cc1,i,31*,i,i,i
CN(CCC#N)C(=O)COC(=O)/C=C/c1ccc2c(c1)OCO2,i,i,i,i,-6*
Cc1nn(-c2ccccc2)nc1C(=O)Oc1cc(C(F)(F)F)nn1-c1ccccc1,i,i,i,i,i
O=C(Nc1cccc(-c2csc(Nc3ccccc3)n2)c1)c1ccccc1,i,i,-7.3*,i,i
Nc1nc(CN2CCN(Cc3ccc4c(c3)OCO4)CC2)nc(Nc2ccccc2)n1,i,i,i,i,i
Cc1cc(/C=C2/NC(=O)NC2=O)c(C)n1-c1ccccn1,i,i,i,i,i
SMILES,MrgX1 allo act,MrgX1 agonist,RGS4 act,RGS4 block,MrgX1 antag
O=C(Nc1ccccc1-c1ccccc1)NC1CC2CCCC(C1)N2CCc1ccccc1 (stereo not given),i,i,-7.1*,i,i
CCC(=O)Nc1cc(C(F)(F)F)ccc1N1CCOCC1,i,i,i,i,i
CC[C@H]1OC(=O)[C@H](C)[C@@H](O[C@H]2C[C@@](C)(OC)[C@@H](O)[C@H](C)O2)[C@H](C)[C@@H](O[C@@H]2O[C@H](C)C[C@H](N(C)C)[C@H]2O)[C@](C)(O)C[C@@H](C)C(=O)[C@H](C)[C@@H](O)[C@]1(C)O,i,i,i,i,i
Cc1ccc(-n2ncc3c(=O)n(CC(=O)N4CCN(c5ccccc5)CC4)cnc32)cc1C,i,i,i,i,i
COc1ccc(S(=O)(=O)N2CCN(C(=O)c3cc(-c4ccc(Br)cc4)n[nH]3)CC2)cc1OC,i,i,-7*,i,i
Nc1c(-c2ccc3c(c2)OCCO3)oc2ccccc2c1=O,i,i,i,i,i
Nc1nonc1-n1nnc(C(=O)N/N=C/c2ccc(O)cc2)c1CN1CCCCCC1,i,i,i,i,-8.6*
CCN(CC)C(=O)CN(c1cc2c(cc1OC)oc1ccccc12)S(=O)(=O)c1ccccc1,i,i,.,.,-9.1*
O=C1NN(c2ccccc2)C(=O)/C1=C\c1ccccc1,i,i,i,i,i
CC(NC(=O)c1ccc(CS(=O)(=O)c2ccc(Cl)cc2)o1)c1ccc2c(c1)OCCO2 (stereo not given),i,i,-7.4*,i,i
CCCCOC(=O)Nc1cccc(C(C)=O)c1,i,i,i,i,i
COc1cccc(NC(=O)CN(C)C(=O)CCNC(=O)c2ccc(Br)cc2)c1,i,i,i,i,-8.9*
COc1ccc(NC(=O)CN(C)C(=O)c2ccc(OCc3ccccc3)c(OC)c2)cc1,i,i,i,i,i
O=C(/C=C/c1ccc([N+](=O)[O-])cc1)OCC(=O)N1c2ccccc2Sc2ccccc21,i,i,-8.2*,i,i
C=CCOc1ccc(Br)cc1/C=N/O,i,i,i,i,i
Cc1cc(C)c2nc(SCC(=O)NNC(=O)c3ccco3)c(C)cc2c1,i,i,i,i,i
O=C1NC(=S)S/C1=C\c1ccc2ccccc2c1,i,i,i,i,-4.9*
CCOc1cc(/C=C/c2nc3cc(C)c(C)cc3s2)ccc1OCC(=O)N1CCOCC1,i,i,i,i,i
Cc1ccc(N2C(=O)c3ccccc3C2C(=O)c2ccc(O)cc2O)cc1 (stereo not given),i,i,i,i,i
CCCOC(=O)/C(C(N)=NCc1ccccc1)=C(\O)OCCC,i,28*,i,i,i
CC12CCC(C(=O)NCc3ccc4c(c3)OCO4)(C(=O)C1=O)C2(C)C (stereo not given),i,i,i,i,i
CC(=O)n1cc(N(C(=O)CCl)c2ccc(C)cc2)c2ccccc21,i,i,-7.2*,i,i
Cc1nnc(NC(=O)CSc2nnc(CNC(=O)c3ccc(S(=O)(=O)N(C)C)cc3)o2)s1,i,i,i,i,i
O/N=C/c1cc(Br)ccc1OCc1ccccc1F,i,i,i,i,-7.4*
COc1ccc(CCN(C(=O)c2cccc(F)c2)C2CC(=O)N(c3ccccc3)C2=O)cc1 (stereo not given),i,i,i,i,i
CCN(CC)C(=O)Cn1cc(S(=O)(=O)CC(=O)Nc2ccccc2C)c2ccccc21,i,i,i,i,i
CCCCn1c(N)c(N(Cc2ccccc2OC)C(=O)COc2ccc(F)cc2Cl)c(=O)[nH]c1=O,i,i,i,i,i
CCCOc1ccc(C(=O)N/N=C/c2ccc(-c3ccc(S(=O)(=O)Nc4ncccn4)cc3)o2)cc1,i,29*,i,i,i
